Data taken from ChEMBL document CHEMBL1144402, “Effect of a 6-cyano substituent in 14-oxygenated N-methylmorphinans on opioid receptor binding and antinociceptive potency” (J Med Chem, 2005).
pKi: −log10 of the molar value.

Legend:
[1] = biological target: Kappa-type opioid receptor (Rattus norvegicus, UniProt P34975); experiment: Displacement of[3H]U69,593 from kappa opioid receptor of rat brain membranes
Outline: (§1)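 Competitive binding on rat brain membrane preparations with the tritiated radioligand named for each receptor (μ, [3H]DAMGO; δ, [3H][Ile5,6]deltorphin II; κ, [3H]U69,593). Affinity is reported as inhibition constant (Ki).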

[2] = biological target: Mu-type opioid receptor (Rattus norvegicus, UniProt P33535); experiment: Displacement of [3H][DAMGO] from mu opioid receptor of rat brain membranes; type: cell membranes, Membrane; outline: as §1
[3] = system: Mus musculus; experiment: In vivo analgesic effect of the compound (sc) assessed as antinociceptive potency by hot plate test in mice; type: functional
Outline: (§2)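 Male ICR mice of 20–30 g, each animal tested only once. Drug given subcutaneously at a minimum of three doses, 6–10 mice per dose. Hot-plate, tail-flick and p-phenylquinone writhing tests were run as modified procedures. Potency is given as the 50% effective dose with 95% confidence limits.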

[4] = biological target: Delta-type opioid receptor (Rattus norvegicus, UniProt P33533); experiment: Displacement of [3H]Ile5,6]-deltorphin II from delta opioid receptor of rat brain membranes; type: cell membranes, Membrane; outline: as §1
[5] = system: Mus musculus; experiment: In vivo analgesic effect of the compound (sc) assessed as antinociceptive potency by p-phenylquinone writhing test in mice; type: functional; outline: as §2
[6] = system: Mus musculus; experiment: In vivo analgesic effect of the compound (sc) assessed as antinociceptive potency by tail flick test in mice; type: functional; outline: as §2
[7] = system: Mus musculus; experiment: In vivo analgesic effect (sc) assessed as antinociceptive potency by tail flick test in mice; type: functional; outline: as §2
[8] = system: Mus musculus; experiment: In vivo analgesic effect (sc) assessed as antinociceptive potency by p-phenylquinone writhing test in mice; type: functional; outline: as §2
[9] = system: Mus musculus; experiment: In vivo analgesic effect (sc) assessed as antinociceptive potency by hot plate test in mice; type: functional; outline: as §2

Mu-type opioid receptor, sequence (P33535 whole entry): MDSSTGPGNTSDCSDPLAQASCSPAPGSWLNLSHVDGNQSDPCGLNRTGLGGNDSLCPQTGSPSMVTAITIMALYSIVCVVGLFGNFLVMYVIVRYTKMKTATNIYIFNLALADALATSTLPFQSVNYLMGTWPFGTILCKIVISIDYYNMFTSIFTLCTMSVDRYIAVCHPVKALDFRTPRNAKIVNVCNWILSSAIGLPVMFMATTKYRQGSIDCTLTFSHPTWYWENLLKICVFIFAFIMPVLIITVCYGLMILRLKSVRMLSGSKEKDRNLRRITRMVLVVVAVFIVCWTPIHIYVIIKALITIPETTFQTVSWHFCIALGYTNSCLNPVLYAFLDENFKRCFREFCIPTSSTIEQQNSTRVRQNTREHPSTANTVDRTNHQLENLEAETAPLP
Kappa-type opioid receptor, sequence (P34975 whole entry): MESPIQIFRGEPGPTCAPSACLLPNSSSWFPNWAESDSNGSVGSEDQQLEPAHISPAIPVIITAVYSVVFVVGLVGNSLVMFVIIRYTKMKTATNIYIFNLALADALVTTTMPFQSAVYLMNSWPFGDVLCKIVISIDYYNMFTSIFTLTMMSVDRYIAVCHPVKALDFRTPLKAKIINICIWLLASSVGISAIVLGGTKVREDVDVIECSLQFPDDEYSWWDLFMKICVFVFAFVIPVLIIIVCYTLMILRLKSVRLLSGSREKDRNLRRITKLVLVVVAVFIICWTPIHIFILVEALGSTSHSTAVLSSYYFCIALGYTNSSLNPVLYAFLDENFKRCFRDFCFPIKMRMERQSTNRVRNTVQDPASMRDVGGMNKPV
Delta-type opioid receptor, sequence (P33533 whole entry): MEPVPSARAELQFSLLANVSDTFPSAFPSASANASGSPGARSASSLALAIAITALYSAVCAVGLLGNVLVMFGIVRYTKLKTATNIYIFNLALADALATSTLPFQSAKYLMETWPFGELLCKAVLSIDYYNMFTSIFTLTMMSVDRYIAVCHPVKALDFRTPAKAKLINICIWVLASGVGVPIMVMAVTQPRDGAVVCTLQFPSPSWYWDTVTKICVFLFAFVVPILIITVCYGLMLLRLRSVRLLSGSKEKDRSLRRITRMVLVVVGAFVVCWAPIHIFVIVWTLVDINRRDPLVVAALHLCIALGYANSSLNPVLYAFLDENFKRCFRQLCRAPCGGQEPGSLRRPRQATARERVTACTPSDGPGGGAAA

Compound: COc1ccc2c(c1O)[C@]13CCN(C)[C@H](C2)[C@]1(O)CCC(=O)C3
- pKi [1]: 6.12
- pKi [2]: 7.49
- ED50 [3]: 2.6 mg/kg
- pKi [4]: 6.06

Compound: COc1ccc2c(c1OC)[C@@]13C=C(C#N)CC[C@@]1(O)[C@@H](C2)N(C)CC3
- pKi [1]: 6.44
- pKi [2]: 8.61
- ED50 [5]: 0.026 mg/kg
- ED50 [3]: 0.15 mg/kg
- ED50 [6]: 0.018 mg/kg
- pKi [4]: 6.97

Compound: COc1ccc2c(c1O)[C@@]13C=C(C#N)CC[C@@]1(O)[C@@H](C2)N(C)CC3
- pKi [1]: 5.78
- ED50 [5]: 0.18 mg/kg
- ED50 [3]: 0.5 mg/kg
- ED50 [6]: 1.88 mg/kg
- pKi [4]: 6.30

Compound: COc1ccc2c(c1O)[C@]13CCN(C)[C@H](C2)[C@]1(OC)CCC(=O)C3
- pKi [1]: 6.23
- pKi [2]: 8.33
- ED50 [3]: 0.29 mg/kg
- pKi [4]: 6.74

Compound: COc1ccc2c(c1OC)[C@]13CCN(C)[C@H](C2)[C@]1(O)CCC(=O)C3
- pKi [1]: 6.16
- pKi [2]: 8.41
- ED50 [3]: 0.14 mg/kg
- pKi [4]: 7.04

Compound: COc1ccc2c3c1O[C@H]1C(=O)CC[C@@]4(O)[C@@H](C2)N(C)CC[C@]314 [OXYCODONE]
- ED50 [7]: 0.94 mg/kg
- ED50 [8]: 0.38 mg/kg
- ED50 [9]: 1.37 mg/kg

Compound: COc1ccc2c(c1O)[C@@]13C=C(C#N)CC[C@@]1(OC)[C@@H](C2)N(C)CC3
- pKi [1]: 6.42
- pKi [2]: 8.27
- ED50 [5]: 0.11 mg/kg
- ED50 [3]: 0.25 mg/kg
- ED50 [6]: 0.21 mg/kg
- pKi [4]: 6.71
